Bioassay records (PubChem BioAssay)
IDH1 R132H inh – IDH1 R132H (human) inhibition; IDH1 R132H reductase, diaphorase/resazurin fluorescence, 60 min; inhibition, % at 10 µM; hit rate 0.18% among 70,000; AID 624101; in the data active means inhibition above about 34%; inconclusive means no clear call, values can overlap the other calls; inactive means below about 11%
Target sequence (O75874 whole entry R132H): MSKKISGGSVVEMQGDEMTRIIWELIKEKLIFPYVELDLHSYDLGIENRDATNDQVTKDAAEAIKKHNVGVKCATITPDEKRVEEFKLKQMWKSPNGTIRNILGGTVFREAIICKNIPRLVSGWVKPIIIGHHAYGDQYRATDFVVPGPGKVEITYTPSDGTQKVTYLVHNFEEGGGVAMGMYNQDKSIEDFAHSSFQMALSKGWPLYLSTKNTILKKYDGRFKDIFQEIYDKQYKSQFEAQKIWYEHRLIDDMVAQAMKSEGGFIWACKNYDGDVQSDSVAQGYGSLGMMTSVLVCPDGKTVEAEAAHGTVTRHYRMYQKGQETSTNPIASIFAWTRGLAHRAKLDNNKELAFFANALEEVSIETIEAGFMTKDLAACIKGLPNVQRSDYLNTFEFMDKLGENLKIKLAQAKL
GASC1 inh – blocks human GASC-1 (KDM4C) demethylase activity; GST-KDM4C 2-372, H3K9me3 peptide, LANCE TR-FRET; inhibition, % at 12.5 µM; hit rate 0.15% among 96,000;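 active means mean replicate inhibition above about 25%, with at least 55% of replicates also reaching it, limit read from the data, passing the limit was not always enough; inconclusive means only one of those two conditions met; inactive means neither condition met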
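reagent = H3K9me3 peptide substrate, Fe(II), 2-oxoglutarate | system = GST-tagged GASC-1 (JMJD2C) catalytic fragment, aa 2-372 | amount = enzyme final amount 10 nM | read-out = Fall in 671/618 emission ratio as inhibition | medium = HEPES buffer, pH 7.5, plus ascorbate | schedule = 30 min reaction, 60 min detection, RT | measured by = LANCE TR-FRET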
T cruzi growth-1 – blocks T. cruzi growth in NIH3T3 culture; T. cruzi beta-gal in NIH3T3, GalScreen luminescence, 90 h; hit rate 5.9% among 77,000; inhibition, % at 8.34 µM; AID 624255;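 active means mean inhibition above about 93%, with at least 55% of replicates each passing it, limit read from the data, passing the limit was not always enough; inconclusive means only one of those two conditions holds; inactive means neither condition holds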
Pf Dd2 growth – blocks growth of Plasmodium falciparum Dd2 parasites; hit rate 2.3% among 94,000; P. falciparum Dd2 growth, SYBR Green, 72 h; stronger effect = lower value; activity change, % at 10 µM; AID 1159554; in the data active means activity change below about -80%; inconclusive means no clear call, values can overlap the other calls
T cruzi growth-2 – inhibitors of T. cruzi proliferation; shares compounds with T cruzi growth-1; inhibition, % at 8.35 µM; hit rate 72% among 5,600; T. cruzi beta-gal in NIH3T3, GalScreen luminescence, 90 h; AID 651739;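 active means mean replicate inhibition above about 95% and at least 55% of replicates individually reaching it, limit read from the data; inconclusive means only one of the two criteria is met; inactive means neither criterion is met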
T cruzi growth-3 – blocks T. cruzi growth in NIH3T3 host cells; shares compounds with T cruzi growth-1; T. cruzi beta-gal in NIH3T3, GalScreen luminescence, 90 h; inhibition, % at 2.09 µM; hit rate 21% among 5,600; AID 651740;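 active means mean inhibition above about 95%, with at least 55% of replicates also reaching it, limit read from the data; inconclusive means meets just one of the two conditions; inactive means meets neither condition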
3T3 cytotox – NIH/3T3 (mouse) viability loss; hit rate 14% among 5,600; NIH/3T3 viability, CellTiter-Glo ATP luminescence, 90 h; AID 651742; cytotoxicity (signal decrease), % at 8.35 µM; shares compounds with T cruzi growth-1;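 active means mean signal decrease across replicates above about 35% based on untreated-well scatter, with enough replicates individually passing, limit read from the data; inconclusive means no rule stated though some were filed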
3T3 cytotox 2 – cytotoxicity in mouse NIH/3T3 fibroblasts | shares compounds with T cruzi growth-1 | inhibition, % at 24.9 µM | hit rate 56% among 5,600 | NIH/3T3 viability, CellTiter-Glo ATP luminescence, 90 h;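 active means mean loss of cell viability signal at or above a set limit, and enough replicates individually reaching it; inconclusive means meets only the mean limit or only the replicate share; inactive means meets neither condition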
Of the large screens only hits and unclear results are named; the others gave an inactive call (follow-up assays come after a bar, where shown); ! = a repeat was not active. An excerpt weighted towards active compounds, which were near 5.8% of everything screened.

CNC[C@@H]1OCCCC[C@@H](C)Oc2ccc(NC(=O)CCCN(C)C)cc2C(=O)N([C@H](C)CO)C[C@@H]1C	none (no result: IDH1 R132H inh)
CN1c2ccc(-c3ccccc3)cc2[C@@H]2[C@@H](CCN2C(=O)c2ccncc2)[C@H]1CO	none (no result: IDH1 R132H inh)
C[C@H](CO)N1C[C@H](C)[C@@H](CN(C)C(=O)c2cccc(F)c2)Oc2cc(C#CC3CCCC3)ccc2S1(=O)=O	T cruzi growth-1 122 | T cruzi growth-2 102 | T cruzi growth-3 113 | 3T3 cytotox inactive | 3T3 cytotox 2 105
C[C@@H]1CN([C@H](C)CO)C(=O)c2cc(NS(=O)(=O)c3cccs3)ccc2O[C@H]1CN(C)Cc1ccc(-c2ccccc2)cc1	none
CNC[C@H]1OCCCC[C@H](C)Oc2ccc(NC(=O)CCCN(C)C)cc2C(=O)N([C@H](C)CO)C[C@@H]1C	T cruzi growth-1 100.5! | T cruzi growth-2 inactive | T cruzi growth-3 inactive | 3T3 cytotox inactive | 3T3 cytotox 2 inactive
CCc1csc(N2[C@@H](C#N)[C@@H](c3ccc(C4=CCCC4)cc3)[C@@H]2CO)n1	T cruzi growth-1 101 (no result: IDH1 R132H inh) | T cruzi growth-2 103 | T cruzi growth-3 inactive | 3T3 cytotox 42 | 3T3 cytotox 2 77
CCCNC(=O)[C@@H]1[C@@H](CO)[C@@H]2Cn3c(ccc(-c4ccccc4)c3=O)[C@@H]2N1C(=O)C1CCC1	T cruzi growth-1 102 (no result: IDH1 R132H inh) | T cruzi growth-2 inactive | T cruzi growth-3 inactive | 3T3 cytotox inactive | 3T3 cytotox 2 inactive
CCN(CC(=O)Nc1cccc(SC)c1)S(=O)(=O)c1ccc(C)cc1	none (no result: GASC1 inh, T cruzi growth-1, Pf Dd2 growth)
CC1(C)COC(/C=C(\N)c2ccc(Br)cc2)=N1	none (no result: GASC1 inh, T cruzi growth-1, Pf Dd2 growth)
O=C(C[C@H]1CC[C@H]2[C@@H](COC[C@@H](O)CN2S(=O)(=O)c2ccc(Cl)cc2)O1)N[C@@H]1CCN(Cc2ccccc2)C1	T cruzi growth-1 96.1 (no result: IDH1 R132H inh) | T cruzi growth-2 inconclusive | T cruzi growth-3 inactive | 3T3 cytotox inactive | 3T3 cytotox 2 inactive
COc1ccc(S(=O)(=O)Nc2ccc3c(c2)C(=O)N([C@@H](C)CO)C[C@@H](C)[C@H](CN(C)S(=O)(=O)c2ccc(Cl)cc2)OCCCC[C@@H](C)O3)cc1	T cruzi growth-1 inconclusive | T cruzi growth-2 105 | T cruzi growth-3 104 | 3T3 cytotox inactive | 3T3 cytotox 2 33
COc1ccc(NC(=O)Nc2ccc3c(c2)C(=O)N([C@H](C)CO)C[C@H](C)[C@H](CN(C)Cc2ccc(C(=O)Nc4ccccc4N)cc2)O3)cc1	none (no result: T cruzi growth-1)
Cc1ccc(-c2ccc3c(c2)O[C@@H](CN(C)Cc2cncnc2)[C@H](C)CN([C@H](C)CO)S3(=O)=O)cc1	none (no result: T cruzi growth-1)
CS(=O)(=O)Nc1ccc2c(c1)[C@@H]1C[C@@H](CC(=O)NCc3ccncc3)O[C@H](CO)[C@@H]1O2	T cruzi growth-1 117.5 | T cruzi growth-2 inactive | T cruzi growth-3 inactive | 3T3 cytotox inactive | 3T3 cytotox 2 inactive
CC(C)C#Cc1ccc2c(c1)O[C@H](CN(C)Cc1ccccc1)[C@H](C)CN([C@H](C)CO)S2(=O)=O	T cruzi growth-1 105 | T cruzi growth-2 102 | T cruzi growth-3 inactive | 3T3 cytotox inactive | 3T3 cytotox 2 103
O=C(NC1CCC1)[C@@H]1[C@@H](CO)[C@@H]2Cn3c(ccc(-c4ccc(F)cc4)c3=O)[C@H]1N2Cc1cocn1	none (no result: IDH1 R132H inh, T cruzi growth-1)
Cc1ccc(-c2ccc3c(c2)O[C@@H](CN(C)Cc2cccnc2)[C@@H](C)CN([C@@H](C)CO)S3(=O)=O)cc1	T cruzi growth-1 101.6 | T cruzi growth-2 inactive | T cruzi growth-3 inactive | 3T3 cytotox 52.3 | 3T3 cytotox 2 93.8
Cc1nc(SCC(=O)Nc2ccc(Oc3ccccc3)cc2)n[nH]1	none (no result: GASC1 inh, T cruzi growth-1, Pf Dd2 growth)
